Yeast lifespan up: extends the lifespan of yeast; inhibition of the nicotinamide effect, % at 10 µM; 130,000 compounds, 0.68% hits; S. cerevisiae growth with nicotinamide, OD615; deaD strain in restrictive glucose medium; AID 775;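 active = inhibition above a set limit, placed 3 SD over the median of all compounds, cut at about 26% in these data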;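 note: 0% = nicotinamide-treated wells and 100% = cells grown without nicotinamide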
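System: DeaD-strain S. cerevisiae / Buffer or medium: CSMM-D, restrictive glucose (dextrose) synthetic minimal medium / Probe or stimulus: nicotinamide, 1.5 mM, co-present with compound / Compound: one concentration, 10 µM, DMSO 0.25% / Incubation: 48 h compound exposure at 30 °C, humidified / Technique: optical density (absorbance) at 615 nm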
BB579 growth dn: yeast BB579 growth reduction in restrictive medium | 140,000 compounds, 0.51% hits | AID 804 | S. cerevisiae BB579 growth, OD615, 48 h | inhibition, % at 10 µM;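 active = inhibition above a set limit, 3 SD over the mean compound inhibition, cut at about 44% in these data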
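Detection: OD615 turbidity measurement; Material: Saccharomyces cerevisiae DeaD strain BB579, replicative lifespan model yeast; Timing: 48 h exposure, 30 °C; Doses: single 10 µM dose; Medium: CSMM-D restrictive synthetic medium containing dextrose (glucose); Controls: amphotericin B at 10 µg/mL as positive control.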
Insulin prom up: MIN6 insulin promoter up-regulation; MIN6 insulin promoter-GFP reporter, high-content imaging; active compounds read high; z-score at 5 µM; 190,000 compounds, 0.3% hits;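 active = z-score above 3 at 5 µM with at least 500 cells counted in the well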
INS promoter inh: TRM-6 insulin promoter activity inhibition | TRM-6 cells, insulin promoter-eGFP reporter, imaging; reporter expression induced with tamoxifen | inhibition, % at 2 µM | 130,000 compounds, 0.9% hits;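 active = inhibition above the mean plus 3 SD, with well images judged a real hit on visual review, cut at about 60% in these data, passing the limit was not always enough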
RAM inhibit: inhibitors of the yeast RAM network | S. cerevisiae dse1pr::URA3 reporter, 5-FOA growth OD615, 2 d; analog-sensitive cbk1-as2 kinase mutant strain | inhibition, % at 50 µM | 190,000 compounds, 1.8% hits | AID 868;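 active = inhibition above a set limit, 3 SD over mean compound inhibition, cut at about 8.4% in these data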;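 note: 0% = DMSO-only wells with no growth and 100% = 10 µM 1-NA-PP1 full growth; inhibition rescues growth on 5-FOA so higher OD means more RAM inhibition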
* marks the source's active call; other numbers are inactive results; i = inactive; · = not tested or not shown. Compounds with a hit are over-represented: about 3% of the library has one in this group of screens.

SMILES | Yeast lifespan up | BB579 growth dn | Insulin prom up | INS promoter inh | RAM inhibit
Clc1ccc(CN(CC2CCCO2)C(c2cccs2)c2nnnn2C2CCCC2)cc1 (stereo not given) | -12.7 | -33.3 | -0.33 | 34.3 | 11.2*
CCOc1c(C)cc(-c2ncccc2O)cc1C | -20.3 | -52.6 | -0.62 | 81.8* | 2.0
CCCN(CCC)C(=O)CC(c1ccccc1)c1cc(Br)ccc1O (stereo not given) | 0.9 | -34.0 | 0.21 | -57.1 | 9.2*
C=CCn1c(-c2oc3nc(-c4ccccc4)cc(-c4ccccc4)c3c2N)n[nH]c1=S | -0.5 | -5.3 | 5.57* | · | 2.9
COc1cc(OC)cc(C(=O)NC(=S)Nc2ccc3c4c(cccc24)CC3)c1 | -16.6 | -95.4 | 1.21 | -40.7 | 4.5
O=C(/C=C/c1ccc2c(c1)OCO2)NCCSCc1ccc(Cl)cc1 | -4.6 | -15.2 | -0.06 | 20.0 | 0.2
COc1ccccc1NC(=O)C(=O)NCc1ccccc1Cl | 1.1 | 0.2 | 0.11 | 20.0 | 8.7*
O=c1c(-c2ccc(Cl)cc2)[n+]([O-])c2ccccc2n1OCc1ccccn1 | 45.3* | -40.7 | -0.19 | · | 0.7
COc1cc(C=C(C(C)=O)C(C)=O)ccc1O | 2.3 | -6.0 | · | 16.7 | 0.5
Cc1[nH]n(-c2ccccc2)c(=O)c1N=Nc1nccs1 | 33.6* | -38.6 | -0.05 | · | 2.2
O=C(NCCN1CCCC1)C1(S(=O)(=O)c2ccc(Cl)cc2)CC1 | -23.4 | -24.0 | 3.06* | -31.2 | -0.5
COC(=O)C1=C(C)Nc2c(c(=O)n(C)c(=O)n2C)C1c1ccc(C)cc1 (stereo not given) | · | · | -0.74 | 9.1 | -0.1
Cc1ccc(S(=O)(=O)N(C)c2ccc3sc(C)nc3c2)cc1 | · | · | 0 | · | 0.4
O=[N+]([O-])c1cc(CN2CCN(c3ccccc3)CC2)c(O)c2ncccc12 | · | · | · | -330.0 | -0.8
CCN(CC)c1nc(-c2ccc(Cl)cc2)cc(C(F)(F)F)c1C#N | -6.6 | -8.7 | -0.55 | -9.7 | 9.6*
CC1(C)CC(=O)C(N=Nc2cc3c(cc2[N+](=O)[O-])OCCO3)=C(O)C1 | · | · | 0.7 | -8.3 | 9.5*
Cc1ccc(S(=O)(=O)N2CCC(=O)N(C(COCc3ccc(C(F)(F)F)cc3)Cc3ccccc3)CC2)cc1 (stereo not given) | 2.4 | -31.9 | -1.5 | -57.1 | 10.0*
S=C1NCCOCCOCCOCCNC(=S)N2CCOCCOCCN1CCOCCOCC2 | · | · | 1.06 | -36.6 | 1.1
CCOC(=O)CC1=NN(c2ccccc2)C(=O)/C1=C\c1ccc(OC)cc1OC | 51.2* | -26.6 | · | -22.9 | 6.3
O=[N+]([O-])c1cc(S(=O)(=O)N2CCCC2)ccc1NCCc1ccccc1 | 4.4 | -13.1 | 0.34 | -32.5 | 9.7*
O=C(NC12CC3CC(CC(C3)C1)C2)c1ccc(=O)oc1 | -2.6 | -47.1 | 0.68 | · | 8.7*
Cc1ccc(S(=O)(=O)NCCCCCC(=O)Nc2cccc(C)c2)cc1 | -0.4 | -37.5 | 0.58 | -50.0 | 3.3
N#Cc1cccc(N=Cc2c(O)ccc3ccccc23)c1 | 40.1* | -9.1 | 0.16 | 10.7 | -0.9
CC(=O)c1c(C(C)=O)c(C)n(NC(=O)c2ccccc2O)c1C | -3.7 | -9.9 | -0.54 | · | 0.7
Cc1ccc(CNC(=O)Cc2ccc(-n3cccc3)cc2)cc1 | 2.0 | -18.6 | -0.29 | 13.3 | 3.1
SMILES | Yeast lifespan up | BB579 growth dn | Insulin prom up | INS promoter inh | RAM inhibit
Cn1c(CSc2ccccc2)c(C#N)c2ccccc21 | -8.2 | -56.5 | · | 27.8 | 3.6
O=C(CCC(=O)c1cccs1)NCc1ccc(Cl)cc1 | -7.3 | 0.4 | 0.69 | 70.0* | 0.5
CC1(C)Cc2c(C#N)c(N3CCOCC3)nc(Cc3ccccc3)c2CO1 | -24.8 | 13.2 | 0.53 | · | 11.0*
Cc1cc(C(=O)COc2ccccc2C(N)=O)c(C)n1C1CC1 | · | · | 0.21 | 63.6 | 1.9
Cc1ccccc1-c1nnc2c3ccccc3c(C)nn12 | · | -13.7 | -0.3 | -56.2 | -0.4
CCC(C)n1cnc2c(c1=O)c1nc3ccccc3nc1n2Cc1ccc2c(c1)OCO2 (stereo not given) | -0.7 | -71.8 | · | 3.5 | 10.4*
N#CC1(c2ccccc2)CCC(=O)N1Cc1ccccc1 (stereo not given) | · | · | -0.34 | · | ·
CCc1ccccc1NS(=O)(=O)c1ccc2[nH]cc(C(=O)NCC3CCCO3)c(=O)c2c1 (stereo not given) | -12.2 | -38.8 | · | · | 3.8
C/C=C/C=C\C(=O)Nc1cccc(C2=NOC3(C2)C[C@@H](C(N)=O)N(C(=O)c2cc([N+](=O)[O-])cc([N+](=O)[O-])c2C)C3)c1 (stereo not given in full) | · | · | -0.46 | · | ·
COc1cc(OC)cc(C(=O)N[C@H](C(=O)OCC(=O)Nc2ccc(C(N)=O)cc2)C(C)C)c1 | -2.3 | -6.7 | -0.34 | -16.2 | 1.2
COc1cc(OC)cc(C(=O)NC(=S)NCCc2ccccc2)c1 | -20.5 | -0.9 | -0.85 | -46.7 | 10.4*
c1ccc(-c2csc(-n3cnnn3)n2)cc1 | -28.4 | 7.4 | 3.13* | -29.0 | 2.4
COc1ccc(NCc2ccc([N+](=O)[O-])s2)cc1 | 21.9 | 27.0 | -0.6 | -20.0 | -0.3
COC(=O)c1cc(NC(=O)c2cccc(Cl)c2)c(=O)oc1/C=C/Nc1cc(C)cc(C)c1 | · | · | 14.9* | i | 4.5
COc1ccc(-c2nnc3c4ccccc4c(C)nn23)cc1 | -5.0 | 49.4* | -0.74 | -8.1 | 1.3
COC(=O)/C(=N/Nc1ccccc1C)Sc1nnc(C(O)c2ccccc2)n1-c1ccccc1 (stereo not given) | 5.3 | -31.9 | 0.34 | · | 8.8*
C=CCn1cnc2c(c1=O)c1nc3ccccc3nc1n2/N=C/c1cccc(OC)c1OC | · | · | -1.32 | · | ·
CC(C)c1ccc(NC(=S)NCCc2c[nH]c3ccccc23)cc1 | -5.3 | 54.9* | 0.39 | · | 5.3
COc1ccc(-c2ncccc2O)cc1 | -18.2 | 12.4 | -0.32 | 22.6 | -2.1
NC(=O)C1CCN(CC(=O)Nc2cccc(C(=O)Nc3cccc(C(F)(F)F)c3)c2)CC1 | 0.1 | -28.7 | -1.19 | · | 1.0
CCOC(=O)c1ccc(Nc2nc(=O)c3cccnc3s2)cc1 | -16.8 | -10.7 | -0.24 | · | 0.9
COc1nc(-c2ccccc2)ccc1-c1noc(-c2ccccc2)n1 | 1.0 | -47.2 | 0.93 | · | 11.0*
Nc1ccc(-c2nc3ccc(N)cc3s2)cc1 | · | · | 0.14 | · | ·
COc1cc(/C(C)=N/NC(=O)c2ccc(CSc3nncn3C)cc2)cc(OC)c1OC | · | · | -0.07 | 13.3 | 2.6
CCc1nn(-c2ccccc2)c(N)c1C#N | -3.9 | -55.1 | -0.29 | 60.0* | 0.6
SMILES | Yeast lifespan up | BB579 growth dn | Insulin prom up | INS promoter inh | RAM inhibit
Cc1cc(C(=O)OCC(=O)N2CCCC2)c2ccccc2n1 | -8.7 | -41.4 | -0.65 | 34.4 | -0.3
COc1ccc(/C=N/n2c(SC)nnc(C(C)(C)C)c2=O)cc1OC | -9.8 | -69.2 | 0.44 | 29.6 | 1.0
Cc1cccc(-c2cc(N)n(-c3ccccc3)n2)c1 | · | · | 0.07 | · | -0.4
O=C(Nc1ccc(Cn2cccn2)cc1)c1ccc(COc2cccc(Br)c2)cc1 | -10.5 | -73.8 | -1.17 | 13.5 | 9.9*
Cc1cccc(N(CC(=O)NCCSc2nc3ccccc3s2)S(=O)(=O)c2ccccc2)c1 | -1.5 | -31.0 | -0.03 | -27.0 | 10.8*
CCCc1cc(=O)[nH]c(SCC(=O)NN(c2ccccc2)c2ccccc2)n1 | · | · | -0.24 | · | 2.7
Cc1ccc(S(=O)(=O)CCC(=O)OCC(=O)c2ccc(C)c(C)c2)cc1 | 5.6 | -33.5 | 0.31 | -13.3 | 10.8*
CN=Cc1nc(-c2ccccc2)oc1O | · | -4.3 | 0.62 | 27.2 | 0.0
COc1ccc(C(=O)NC(=S)NCc2ccccc2)cc1 | -25.8 | -37.8 | 0.01 | 2.9 | 1.8
O=C(/C=C/c1cccc([N+](=O)[O-])c1)Nc1ccc(NC(=O)c2cccs2)cc1 | -3.3 | -32.6 | 0.54 | · | 1.0
Cc1c(NC(=O)c2ccc(-c3cccc([N+](=O)[O-])c3)o2)c(=O)n(-c2ccccc2)n1C | · | · | 0.01 | 14.3 | 0.9

Source: PubChem (several laboratories)
